In ChEMBL document CHEMBL3352193, “Synthesis of novel substituted purine derivatives and identification of the cell death mechanism” (Eur J Med Chem, 2015):
Calls of active or inactive are those of the source. The calls are words filed in the database; no cut-off is given here.

Legend:
Type in all cases: functional, cell-based
[1] = Cytotoxicity against human HCT116 cells after 72 hrs by SRB assay; conditions: HCT-116, 72 h
How it was run: (§1)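 SRB screen. Cells seeded at 2000–10,000/well and treated next day for 72 h with 40, 20, 10, 5 and 2.5 µM (DMSO under 1%). TCA fixation, 0.4% SRB staining, Tris solubilization, absorbance at 515 nm. Growth inhibition calculated relative to DMSO-only wells. IC50 derived from the five-concentration inhibition percentages.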

[2] = Cytotoxicity against human HuH7 cells after 72 hrs by SRB assay; conditions: Huh-7, 72 h
How it was run: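 Sulforhodamine B assay. Cells seeded at 2000–10,000/well and treated the next day in triplicate with ten concentrations (DMSO vehicle, under 1% final) for 24, 48 or 72 h at 37 °C, 5% CO2. Fixed with ice-cold TCA for 1 h at 4 °C, stained with 0.4% SRB in 1% acetic acid, dye solubilized in 10 mM Tris base, A515 read. % inhibition = 100 × (1 − OD drug/OD DMSO). IC50 taken from dose–response curves.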

T47D [3] = assay: Cytotoxicity against human T47D cells after 72 hrs by SRB assay
Huh-7 = assay: Cytotoxicity against human HuH7 cells at 2.5 to 40 uM after 72 hrs by SRB assay; how it was run: as §1
T47D [4] = assay: Cytotoxicity against human T47D cells at 2.5 to 40 uM after 72 hrs by SRB assay; how it was run: as §1
HCT-116 = assay: Cytotoxicity against human HCT116 cells at 2.5 to 40 uM after 72 hrs by SRB assay; how it was run: as §1

Compound	IC50 [1]	IC50 [2]	IC50 (T47D [3])	inhibition (Huh-7)	inhibition (T47D [4])	inhibition (HCT-116)
Cc1ccc(S(=O)(=O)n2cnc3c(N4CCC(C)CC4)ncnc32)cc1	14.6 µM	17.8 µM	22.5 µM	–	–	–
COc1ccc(CNc2ncnc3[nH]cnc23)cc1	86.6 µM	–	–	inactive	inactive	–
CCOC(=O)Cn1cnc2c(NCc3cccc(C(F)(F)F)c3)ncnc21	> 200 µM	–	–	inactive	inactive	–
OCCNc1ncnc2[nH]cnc12	–	–	–	inactive	inactive	inactive
Cc1ccc(S(=O)(=O)n2cnc3c(Cl)ncnc32)cc1	22.8 µM	20.8 µM	13.9 µM	–	–	–
c1nc(NC2CC2)c2nc[nH]c2n1	–	–	–	inactive	inactive	inactive
OCCN1CCN(c2[nH]cnc3ncnc2-3)CC1	–	–	–	inactive	inactive	inactive
C1=CC(CCNc2ncnc3[nH]cnc23)CCC1 (stereo not given)	12.9 µM	14.2 µM	40.3 µM	–	–	–
Nc1ncnc2c1ncn2CCNCCN1CCOCC1	–	–	–	inactive	inactive	inactive
c1ccc(CN2CCC(Nc3ncnc4[nH]cnc34)CC2)cc1	–	–	–	inactive	inactive	inactive
c1ccc(NCCNc2ncnc3[nH]cnc23)cc1	132 µM	–	–	inactive	inactive	–
CC1CCN(c2ncnc3c2ncn3C2CCCC2)CC1	16.6 µM	17.4 µM	21 µM	–	–	–
FC(F)(F)c1cccc(CNc2ncnc3[nH]cnc23)c1	102 µM	68.3 µM	–	–	inactive	–
O=c1[nH]cc(F)c(=O)[nH]1 [FLUOROURACIL]	6 µM	–	7.9 µM	–	–	–
CCOC(=O)Cn1cnc2c(N3CCN(CCO)CC3)ncnc21	–	–	–	inactive	inactive	inactive
CCNCCNCCn1cnc2c(N)ncnc21	–	–	–	inactive	inactive	inactive
Cc1ccc(S(=O)(=O)n2cnc3c(NCc4ccc(F)cc4F)ncnc32)cc1	–	–	116 µM	inactive	–	inactive
Nc1nc(Cl)nc2c1ncn2[C@H]1C[C@H](O)[C@@H](CO)O1 [CLADRIBINE]	0.3 µM	1.8 µM	0.7 µM	–	–	–
CN1CCN(NCCn2cnc3c(N)ncnc32)CC1	–	–	–	inactive	inactive	inactive

Compound	IC50 [1]	IC50 [2]	IC50 (T47D [3])	inhibition (Huh-7)	inhibition (T47D [4])	inhibition (HCT-116)
O=CN1CCN(c2ncnc3[nH]cnc23)CC1	–	–	–	inactive	inactive	inactive
CCOC(=O)Cn1cnc2c(N3CCN(c4ccc(C(F)(F)F)cc4)CC3)ncnc21	72.4 µM	53.3 µM	–	–	inactive	–
Cc1ccc(S(=O)(=O)n2cnc3c(NC4CC4)ncnc32)cc1	–	–	–	inactive	inactive	inactive
CN(C)CCNCCn1cnc2c(N)ncnc21	–	–	–	inactive	inactive	inactive
Nc1ncnc2c1ncn2CCNCCN1CCCC1	–	–	–	inactive	inactive	inactive
Cc1ccc(S(=O)(=O)n2cnc3c(NCc4ccc(Cl)cc4Cl)ncnc32)cc1	28.1 µM	26.9 µM	47.6 µM	–	–	–
Fc1ccc(CNc2ncnc3[nH]cnc23)c(F)c1	–	–	–	inactive	inactive	inactive
CC1CCN(c2ncnc3[nH]cnc23)CC1	–	–	–	inactive	inactive	inactive
Nc1ncnc2c1ncn2CCN1CCN(CCN2CCOCC2)CC1	–	–	–	inactive	inactive	inactive
COc1ccc(CNc2ncnc3c2ncn3S(=O)(=O)c2ccc(C)cc2)cc1	–	–	–	inactive	inactive	inactive
Cc1ccc(S(=O)(=O)n2cnc3c(NCCC4C=CCCC4)ncnc32)cc1 (stereo not given)	8.7 µM	9.4 µM	34.5 µM	–	–	–
Clc1ccc(CNc2ncnc3[nH]cnc23)c(Cl)c1	–	–	147 µM	inactive	–	inactive
Nc1nc(F)nc2c1ncn2[C@@H]1O[C@H](CO)[C@@H](O)[C@@H]1O [FLUDARABINE]	6.6 µM	60.1 µM	46.2 µM	–	–	–
Nc1ncnc2c1ncn2CCNCCNc1ccccc1	–	–	–	inactive	inactive	inactive
OC[C@H]1O[C@@H](n2cnc3c2N=CNC[C@H]3O)C[C@@H]1O	–	–	–	inactive	inactive	inactive
CCOC(=O)Cn1cnc2c(NCc3ccc(Cl)cc3Cl)ncnc21	–	–	99.9 µM	inactive	–	inactive
Nc1ncnc2c1ncn2CCN1CCN(CCO)CC1	–	–	–	inactive	inactive	inactive
CC(C)NCCNCCn1cnc2c(N)ncnc21	–	–	–	inactive	inactive	inactive
